Reference: ChEMBL document CHEMBL1240333, “Surveying polypeptide and protein domain conformation and association with FlAsH and ReAsH” (Nat Chem Biol, 2007)
Activity calls are given as the source filed them. No cut-off for these calls is given here. Peptide text beside a SMILES is read from it.

How the values were obtained:
Transcription factor Jun [1] = molecular target: T1, Transcription factor Jun (Homo sapiens, UniProt P05412); assay: Binding affinity to wild type c-Jun homodimer by circular dichroism spectroscopy
T1 sequence (P05412 whole entry): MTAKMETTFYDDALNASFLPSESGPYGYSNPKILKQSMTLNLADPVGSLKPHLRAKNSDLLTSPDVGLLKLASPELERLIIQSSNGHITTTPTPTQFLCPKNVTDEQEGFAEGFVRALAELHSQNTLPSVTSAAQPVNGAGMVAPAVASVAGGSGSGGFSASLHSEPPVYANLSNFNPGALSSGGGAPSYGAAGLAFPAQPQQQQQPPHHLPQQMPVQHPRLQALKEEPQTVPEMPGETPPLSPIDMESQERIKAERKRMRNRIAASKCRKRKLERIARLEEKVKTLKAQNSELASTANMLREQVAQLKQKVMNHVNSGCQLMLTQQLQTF

Transcription factor Jun [2] = molecular target: T1, Transcription factor Jun; assay: Binding affinity to c-Jun homodimer containing bipartite tetracysteine motif at 100 nM
Transcription factor Jun [3] = molecular target: T1, Transcription factor Jun; assay: Binding affinity to wild-type c-Jun homodimer at by circular dichroism spectroscopy
Transcription factor Jun [4] = molecular target: T1, Transcription factor Jun; assay: Binding affinity to c-Jun homodimer containing bipartite tetracysteine motif at 25 nM
How it was run: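 Fluorescence titration: 25 nM FlAsH or ReAsH titrated with increasing synthetic peptide or protein domain in 100 mM Tris-HCl pH 7.8 with 3.5 mM TCEP, 1 mM EDT, 1 mM EDTA. Emission read at 530 ± 12.5 nm (FlAsH) or 630 ± 17.5 nm (ReAsH) after reaching equilibrium, tracked over time. Apparent Kd taken from intensity versus concentration. Points are means of ≥3 independent titrations ± s.d.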

- Activity (Transcription factor Jun [1]): inactive
- Activity (Transcription factor Jun [2]): Active
- Kd (Transcription factor Jun [3]): 10 µM
- Activity (Transcription factor Jun [4]): Active
Compound: CC[C@H](C)[C@H](NC(=O)[C@H](CCCNC(=N)N)NC(=O)[C@H](Cc1c[nH]c2ccccc12)NC(C)=O)C(=O)N[C@@H](C)C(=O)N[C@@H](CCCNC(=N)N)C(=O)N[C@@H](CC(C)C)C(=O)N[C@@H](CCC(=O)O)C(=O)N[C@@H](CCC(=O)O)C(=O)N[C@@H](CCCCN)C(=O)N[C@H](C(=O)N[C@@H](CCCCN)C(=O)N[C@H](C(=O)N[C@@H](CC(C)C)C(=O)N[C@@H](CCCCN)C(=O)N[C@@H](C)C(=O)N[C@@H](CCC(N)=O)C(=O)N[C@@H](CC(N)=O)C(=O)N[C@@H](CO)C(=O)N[C@@H](CCC(=O)O)C(=O)N[C@@H](CC(C)C)C(=O)N[C@@H](C)C(=O)N[C@@H](CO)C(=O)N[C@H](C(=O)N[C@@H](C)C(=O)N[C@@H](CC(N)=O)C(=O)N[C@@H](CCSC)C(=O)N[C@@H](CC(C)C)C(=O)N[C@@H](CCCNC(=N)N)C(=O)N[C@@H](CCC(=O)O)C(=O)N[C@@H](CCC(N)=O)C(=O)N[C@H](C(=O)N[C@@H](C)C(=O)N[C@@H](CCC(N)=O)C(=O)N[C@@H](CC(C)C)C(=O)N[C@@H](CCCCN)C(=O)N[C@@H](CCC(N)=O)C(=O)N[C@@H](CCCCN)C(=O)N[C@H](C(=O)N[C@@H](CS)C(=O)N[C@@H](CS)C(N)=O)C(C)C)C(C)C)[C@@H](C)O)[C@@H](C)O)C(C)C (Ac-WRIARLEEKVKTLKAQNSELASTANMLREQVAQLKQKVCC-NH2)
